Experimental findings from ChEMBL document CHEMBL1134962, “Facilely accessible multidrug resistance modulator derived from sucrose” (2002) are described below.

Holding throughout (assay type): functional, Homo sapiens
Assay [1] relates to KB. Kind of assay: Percentage inhibition of growth against KB-C2 cells in the presence of colchicine(0.1 ug/mL) was determined when administered at 10 ug/mL. Put shortly: (§1)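 Multidrug-resistant KB-C2 cells were selected from KB-3-1 and kept in colchicine-containing RPMI 1640 with glutamine, kanamycin and 10% newborn calf serum. 10,000 cells per well were preincubated 24 h at 37 °C in 5% CO2. Colchicine plus the test sample were added together and incubated 48 h. Growth was read by MTT (3 h), with the formazan extracted in DMSO.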

Assay [2] has as its system KB. As to the kind of experiment: Percentage inhibition of growth against KB-C2 cells in the presence of colchicine(0.1 ug/mL) was determined when administered at 1 ug/mL. The procedure, abridged:
as §1

In assay [3] the test system is KB 3-1. As to the kind of experiment: Cytotoxicity against KB-3-1 cells was determined when administered at 3 ug/mL. Put shortly:
(§2)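 Parental KB-3-1 cells grown in RPMI 1640 with glutamine, kanamycin and 10% newborn calf serum. 10,000 cells per well were preincubated 24 h at 37 °C in 5% CO2. The test sample was then added alone and incubated 48 h. MTT was added for 3 h, and the formazan was extracted with DMSO before the colorimetric read.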

In assay [4] the test system is KB 3-1. As to the kind of experiment: Cytotoxicity against KB-3-1 cells was determined when administered at 1 ug/mL. Put shortly:
as §2

Assay [5] deals with KB. Kind of assay: Percentage inhibition of growth against KB-C2 cells in the presence of colchicine(0.1 ug/mL) was determined when administered at 3 ug/mL. The procedure, abridged:
as §1

Assay [6] has as its system KB 3-1. Kind of assay: Cytotoxicity against KB-3-1 cells was determined when administered at 10 ug/mL. Put shortly: as §2
Assay [7] has as its system KB. As to the kind of experiment: Percentage inhibition of growth against KB-C2 cells in the presence of colchicine (0.1 ug/mL) was determined when administered at 3 ug/mL. The procedure, abridged: as §1

Turning to `CC(C)CC(=O)OC[C@H]1O[C@H](O[C@]2(COC(=O)CC(C)C)O[C@H](COC(=O)CC(C)C)[C@@H](OC(=O)CC(C)C)[C@@H]2OC(=O)CC(C)C)[C@H](OC(=O)CC(C)C)[C@@H](O)[C@@H]1O`, the Growth inhibition in the assay with KB [1] was determined as 92%; in the assay with KB [2] it was 23%; in the assay on KB 3-1 [3], 16%; in the assay on KB 3-1 [4], 18%; with KB [5], 60%; in the assay on KB 3-1 [6], 93%.

Take `CC(C)CC(=O)OC[C@H]1O[C@@](COC(=O)CC(C)C)(O[C@H]2O[C@H](CO)[C@@H](OC(=O)CC(C)C)[C@H](O)[C@H]2OC(=O)CC(C)C)[C@@H](OC(=O)CC(C)C)[C@@H]1OC(=O)CC(C)C`: the Growth inhibition with KB [1] was 88%; in the assay on KB [2], 39%; with KB 3-1 [3], 10%; in the assay with KB 3-1 [4], 2%; with KB [5], 79%; in the assay on KB 3-1 [6], 40%.

As to `CC(C)CC(=O)OC[C@H]1O[C@@](COC(=O)CC(C)C)(O[C@H]2O[C@H](CO)[C@@H](O)[C@H](O)[C@H]2OC(=O)CC(C)C)[C@@H](OC(=O)CC(C)C)[C@@H]1OC(=O)CC(C)C`, the Growth inhibition is 93% in the assay with KB [1]; 40% in the assay with KB [2]; 21% with KB 3-1 [3]; 10% with KB 3-1 [4]; 76% in the assay on KB [5]; 92% in the assay on KB 3-1 [6].

As for `CC(C)CC(=O)OC[C@H]1O[C@@](COC(=O)CC(C)C)(O[C@H]2O[C@H](CO)[C@@H](O)[C@H](OC(=O)CC(C)C)[C@H]2OC(=O)CC(C)C)[C@@H](OC(=O)CC(C)C)[C@@H]1OC(=O)CC(C)C`, the Growth inhibition with KB [1] amounted to 94%; in the assay on KB [2], 18%; in the assay with KB 3-1 [3] it was 16%; in the assay on KB 3-1 [4] it was 6%; in the assay on KB [5] it was 53%; in the assay with KB 3-1 [6], 66%.

For the compound `CC(C)CC(=O)OC[C@H]1O[C@@](COC(=O)CC(C)C)(O[C@H]2O[C@H](COC(=O)CC(C)C)[C@@H](OC(=O)CC(C)C)C(OC(=O)CC(C)C)[C@H]2OC(=O)CC(C)C)[C@@H](OC(=O)CC(C)C)[C@@H]1OC(=O)CC(C)C` (stereo partly specified), the Growth inhibition is recorded as 24% in the assay on KB [1]; 4% in the assay on KB [2]; 15% in the assay with KB 3-1 [3]; 10% with KB 3-1 [4]; 12% in the assay on KB [5]; 25% in the assay with KB 3-1 [6].

With `CC(C)CC(=O)O[C@@H]1[C@@H](OC(=O)CC(C)C)[C@@H](O[C@]2(CO)O[C@H](CO)[C@@H](OC(=O)CC(C)C)[C@@H]2OC(=O)CC(C)C)O[C@H](CO)[C@H]1OC(=O)CC(C)C`, the Growth inhibition stood at 97% in the assay on KB [1]; 92% with KB [7]; 65% in the assay on KB [2]; 8% with KB 3-1 [3]; 9% in the assay on KB 3-1 [4]; 98% in the assay on KB 3-1 [6].
